Experimental data taken from ChEMBL document CHEMBL5046314, “Repositioning of a Diaminothiazole Series Confirmed to Target the Cyclin-Dependent Kinase CRK12 for Use in the Treatment of African Animal Trypanosomiasis” (J Med Chem, 2022).
The source made the active and inactive calls. The rule behind the calls is not given here.

Columns and labels:
Trypanosoma congolense [1] = test: Antitrypanosomal activity against bloodstream Trypanosoma congolense IL3000 infected in NMRI mouse assessed as reduction in parasitemia at 10 mg/kg, sc administered once daily for 4 days; format: functional; set-up: scale not given: the % may be the effect or the level left
Trypanosoma vivax [2] = test: Antitrypanosomal activity against bloodstream Trypanosoma vivax STIB 719/ ILRAD 560 infected in NMRI mouse assessed as reduction in parasitemia at 10 mg/kg, sc administered for 2 days; format: functional; set-up: scale not given: the % may be the effect or the level left; details: time 2 day
Trypanosoma vivax [3] = test: Antitrypanosomal activity against bloodstream Trypanosoma vivax STIB 719/ ILRAD 560 infected in Fulani Zebu cattle assessed as reduction in parasitemia at 10 mg/kg, IM administered twice daily and measured after for 100 days; format: functional, organism-based; details: time 100.0 day
Procedure, shortened: (§1)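 Female Fulani Zebu cattle infected with the named strain received 10 mg/kg of the free base by IM injection. The vehicle was Kolliphor EL, N-methyl pyrrolidone, 2-pyrrolidone and 11% water. Dosing was once or twice 15 h apart. Saline vehicle controls got 0.2 mL/kg twice, 15 h apart. Animals were followed for 100 days after treatment to score cure.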

Trypanosoma congolense [4] = test: Antitrypanosomal activity against bloodstream Trypanosoma congolense IL3000 infected in Fulani Zebu cattle assessed as reduction in parasitemia at 10 mg/kg, IM administered as single dose monitered for 100 days; format: functional, organism-based; details: time 100.0 day; procedure, shortened: as §1
Trypanosoma vivax [5] = test: Antitrypanosomal activity against bloodstream Trypanosoma vivax STIB 719/ ILRAD 560 infected in NMRI mouse assessed as reduction in parasitemia at 10 mg/kg, sc administered for 4 days; format: functional; set-up: scale not given: the % may be the effect or the level left
Trypanosoma vivax [6] = test: Antitrypanosomal activity against bloodstream Trypanosoma vivax STIB 719/ ILRAD 560 infected in Fulani Zebu cattle assessed as reduction in parasitemia at 10 mg/kg, IM administered twice daily and measured after 4 days; format: functional, organism-based; details: time 4.0 day
Trypanosoma vivax [7] = test: Antitrypanosomal activity against bloodstream Trypanosoma vivax STIB 719/ ILRAD 560 infected in NMRI mouse assessed as reduction in parasitemia at 3 mg/kg, sc administered for 4 days; format: functional; set-up: scale not given: the % may be the effect or the level left; details: time 4 day
Trypanosoma vivax [8] = test: Antitrypanosomal activity against bloodstream Trypanosoma vivax STIB 719/ ILRAD 560 infected in Fulani Zebu cattle assessed as reduction in parasitemia at 10 mg/kg, IM administered as single dose monitered for 100 days; format: functional, organism-based; details: time 100.0 day; procedure, shortened: as §1
Trypanosoma congolense [9] = test: Antitrypanosomal activity against bloodstream Trypanosoma congolense IL3000 infected in NMRI mouse assessed as reduction in parasitemia at 10 to 100 ng/ml administered via sc implanted ALZET osmotic pumps for 48 hrs; format: functional, organism-based; details: dose 10-100 ng/ml
Trypanosoma vivax [10] = test: Antitrypanosomal activity against bloodstream Trypanosoma vivax STIB 719/ ILRAD 560 infected in NMRI mouse assessed as reduction in parasitemia at 3 mg/kg, sc QD for 4 days and measured twice a week for 21 days; set-up: scale not given: the % may be the effect or the level left; details: time 21 day
[11] = test system: Trypanosoma brucei brucei; test: Antitrypanosomal activity against bloodstream Trypanosoma brucei brucei infected in NMRI mouse assessed as parasite growth inhibition at 3 mg/kg, po BID for 4 days; format: functional; set-up: scale not given: the % may be the effect or the level left; details: time 4 day
Trypanosoma congolense [12] = test: Antitrypanosomal activity against bloodstream Trypanosoma congolense KONT 2/133 infected in Friesian-Holstein calf assessed as reduction in parasitemia at 5 mg/kg, sc BID and measured after 3 days; format: functional, organism-based; details: time 3.0 day
Trypanosoma vivax [13] = test: Antitrypanosomal activity against bloodstream Trypanosoma vivax STIB 719/ ILRAD 560 infected in NMRI mouse assessed as reduction in parasitemia at 10 mg/kg, sc BID for 4 days and measured twice a week for 21 days; format: functional; set-up: scale not given: the % may be the effect or the level left; details: time 21 day
Trypanosoma vivax [14] = test: Antitrypanosomal activity against bloodstream Trypanosoma vivax STIB 719/ ILRAD 560 infected in NMRI mouse assessed as reduction in parasitemia at 30 mg/kg, sc administered as single dose and measured twice a week for 21 days; format: functional; set-up: scale not given: the % may be the effect or the level left; details: time 21 day
Trypanosoma congolense [15] = test: Antitrypanosomal activity against bloodstream Trypanosoma congolense IL3000 infected in NMRI mouse assessed as reduction in parasitemia at 3 mg/kg, sc administered for 4 days; format: functional; set-up: scale not given: the % may be the effect or the level left; details: time 4 day

With `CC(C)CS(=O)(=O)N[C@H]1CC[C@H](Nc2nc(N)c(C(=O)c3c(F)cc(CN(C)C)cc3F)s2)CC1` the Activity (Trypanosoma congolense [1]; time 4 day) was 100%, the Activity (Trypanosoma vivax [2]) was 100% and the Activity (Trypanosoma vivax [3]) was “inactive”. The Activity (Trypanosoma congolense [4]) was “inactive”, the Activity (Trypanosoma vivax [5]; time 4 day) was 100% and the Activity (Trypanosoma vivax [6]) was “inactive”. The Activity (Trypanosoma vivax [7]) was 100%, the Activity (Trypanosoma vivax [8]) was “inactive” and the Activity (Trypanosoma congolense [9]) was “Active”.

`CC(C)CS(=O)(=O)N[C@H]1CC[C@H](Nc2nc(N)c(C(=O)c3c(F)cccc3F)s2)CC1` was tested, and the Activity (Trypanosoma vivax [10]) was 100%, the Activity [11] was 100% and the Activity (Trypanosoma congolense [12]) was “Active”. It also gave an Activity (Trypanosoma vivax [13]) of 100% and an Activity (Trypanosoma vivax [14]) of 100%.

For `CC(C)CS(=O)(=O)N[C@H]1CC[C@H](Nc2nc(N)c(C(=O)c3c(Cl)cccc3Cl)s2)CC1`, the Activity (Trypanosoma vivax [7]) was 100% and the Activity (Trypanosoma congolense [15]) was 100%.

With `CC(C)CS(=O)(=O)N[C@H]1CC[C@H](Nc2nc(N)c(C(=O)c3c(F)cc(CN4CCCC4)cc3F)s2)CC1.Cl` the Activity (Trypanosoma vivax [5]; time 4 day) was 100%.

With `CC(C)CS(=O)(=O)N[C@H]1CC[C@H](Nc2nc(N)c(C(=O)c3c(F)cc(CN4CCOCC4)cc3F)s2)CC1` the Activity (Trypanosoma congolense [1]; time 4.0 day) was “inactive” and the Activity (Trypanosoma vivax [5]; time 4.0 day) was “inactive”.

In the case of `CC(C)CS(=O)(=O)N[C@H]1CC[C@H](Nc2nc(N)c(C(=O)c3c(F)cc(CN4CCN(C)CC4)cc3F)s2)CC1`, the Activity (Trypanosoma vivax [5]; time 4.0 day) is reported as “inactive”.

`CNCc1cc(F)c(C(=O)c2sc(N[C@H]3CC[C@H](NS(=O)(=O)CC(C)C)CC3)nc2N)c(F)c1.Cl` showed an Activity (Trypanosoma congolense [1]; time 4 day) of 100% and an Activity (Trypanosoma vivax [5]; time 4 day) of 100%.
